Only some compounds are listed: those with a hit (about 2.6% of all), similar ones and a draw of the others.
TNAP inh hiacc: blocks human TNAP under high phosphate acceptor concentration; purified TNAP, CDP-star luminescence, 1 M DEA; inhibition, % at 20 µM; actives 0.03% (n = 200,000); AID 1135;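 active = over 50% inhibition of tissue-nonspecific alkaline phosphatase at 20 µM in the single-dose screen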
Target sequence (P05186 whole entry, looked up): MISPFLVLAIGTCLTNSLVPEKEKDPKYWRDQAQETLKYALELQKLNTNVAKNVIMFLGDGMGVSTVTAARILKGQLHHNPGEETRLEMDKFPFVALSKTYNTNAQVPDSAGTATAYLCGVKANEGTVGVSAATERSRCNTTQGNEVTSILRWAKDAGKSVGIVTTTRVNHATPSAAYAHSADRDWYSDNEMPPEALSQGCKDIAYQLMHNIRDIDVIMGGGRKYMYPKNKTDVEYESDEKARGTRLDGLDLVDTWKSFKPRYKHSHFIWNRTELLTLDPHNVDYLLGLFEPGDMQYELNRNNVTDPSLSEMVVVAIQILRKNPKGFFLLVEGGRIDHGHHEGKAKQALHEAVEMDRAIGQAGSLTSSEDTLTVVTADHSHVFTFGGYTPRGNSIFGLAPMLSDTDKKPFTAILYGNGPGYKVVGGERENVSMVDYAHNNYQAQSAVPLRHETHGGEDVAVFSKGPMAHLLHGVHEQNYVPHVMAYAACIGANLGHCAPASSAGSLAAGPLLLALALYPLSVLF
WT yeast gro inh: growth inhibition of WT yeast, mitochondrial fusion screen; actives 2.1% (n = 190,000); inhibition, % at 10 µM; AID 1362; mitochondrial fusion phenotypic screen, WT strain; in the data active = inhibition above about 58%; tested in S. cerevisiae
TNAP act hi DEA: activators of human TNAP at high phosphate acceptor concentration; 200,000 tested, under 10 active; purified TNAP, CDP-star luminescence, 1 M DEA, 30 min; active compounds read high; 0 = EDTA background, 1 = DMSO-only activity; activation factor at 20 µM;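 active = activation factor at least 2 at 20 µM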
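system = human TNAP | amount = enzyme diluted 1/800 final | reagent = 100 µM CDP-star substrate | signal = luminescent substrate turnover signal | dosing = one dose, 20 µM | benchmarks = EDTA negative control, DMSO positive control | measure = activation factor | timing = 30 min reaction, room temperature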
Arbovirus anti: arbovirus infection inhibition. arbovirus infection cell-based antiviral screen. inhibition, % at 10 µM. actives 0.37% (n = 200,000). AID 1251; in the data active = inhibition above about 30%
TNAP inh noacc: blocks human TNAP activity with no phosphate acceptor present. inhibition, % at 20 µM. actives 0.26% (n = 200,000). P05186. purified TNAP, CDP-star luminescence, 30 min. AID 1012;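 active = tissue-nonspecific alkaline phosphatase inhibition above about 50% at 20 µM in the single-dose screen, limit read from the data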
Of the large screens only hits and unclear results are named; the others gave an inactive call.

COc1ccc(OCCN(C)Cc2ccccc2)cc1	none
CCOC(=O)c1c(-c2ccccc2)csc1NC(=O)CSc1nncs1	WT yeast gro inh 59
CC(=O)Nc1nc(COc2ccc3ccccc3c2)cs1	none
COC(=O)c1ccc(CSc2nc3ccccc3c(=O)n2Cc2ccco2)o1	none
CCOC(=O)C1CCN(S(=O)(=O)c2ccc(NC(=O)OC)cc2)CC1	none
COc1ccc(Br)cc1/C=C/C(=O)Nc1ccc2ccccc2c1	none
CC[n+]1ccc(/C=C/c2ccc(N(C)C)cc2)c2ccccc21	TNAP inh hiacc 54, WT yeast gro inh 87, TNAP inh noacc 52
COc1ccccc1CN=Cc1[nH]c2ccc(Br)c(Cl)c2c1O	WT yeast gro inh 67
CN(CC(=O)OCC(=O)NCc1ccccc1)S(=O)(=O)c1ccc(Cl)cc1	none
Clc1ccc(CSc2nnc(-c3ccncc3)o2)c(Cl)c1	WT yeast gro inh 76
CCOC(=O)c1ccc(CC2S/C(=C(\C#N)C(C)=O)NC2=O)cc1 (stereo not given)	none
CCOC(=O)c1csc(NC(=O)CCSc2ccccc2)n1	none
Cc1nn2c(Nc3ccc(F)cc3)c3c(nc2c1-c1ccccc1)CCC3	none
COc1ccc(Nc2nc(-c3ccc(OC)cc3)cs2)cc1	none
Cc1cccc(C)c1NC(=O)COC(=O)c1cccnc1	none
CCCc1cc(-c2nc(N)ncc2-c2ccc3c(c2)OCCCO3)c(O)cc1OC	WT yeast gro inh 85
O=[N+]([O-])c1cccc(NC2=NCCC2)c1	none
CC(NS(=O)(=O)c1ccc(Br)cc1)C(N)=O (stereo not given)	WT yeast gro inh 66
CCOC(=O)c1cnc(SCc2nc(N)nc(Nc3ccc(F)cc3)n2)nc1N	none
COc1cccc(-n2c(C)cc(/C=C3/C(=N)N4C(=NC3=O)SN=C4S(C)(=O)=O)c2C)c1	Arbovirus anti 40
CC(C(=O)Nc1ccccc1-c1ccccc1)N1CCN(S(=O)(=O)c2ccccc2)CC1 (stereo not given)	Arbovirus anti 60.9
O=C(c1cc(-c2ccccc2)nc2ccccc12)N1CCc2ccccc2C1	WT yeast gro inh 71.1
CC(C)N(Cc1ccccc1)C(=S)NC1CCCCC1	WT yeast gro inh 64
CC(C)(C)c1ccc(-c2n[nH]c(=S)n2C2CCCC2)cc1	WT yeast gro inh 72
Cc1c(C(=O)NC(Cc2ccccc2)c2nc3ccccc3[nH]2)cccc1[N+](=O)[O-] (stereo not given)	Arbovirus anti 33
Cc1cc(C(F)F)n2ncc(C(=O)N3CCc4ccccc4C3)c2n1	none
O=c1c2cnn(-c3ccccc3Cl)c2ncn1Cc1cccnc1	none
CC1CCCC(NC(=O)CNC(=S)N(Cc2ccccc2)Cc2cccs2)C1C (stereo not given)	WT yeast gro inh 65
CCOC(=O)C1CCN(c2c(C(=O)c3ccccc3)cnc3ccc(CC)cc23)CC1	WT yeast gro inh 76
COc1cccc(-c2ccc(=O)n(CC(=O)Nc3ccc(S(=O)(=O)NCC(C)C)cc3)n2)c1	none
CC1CCN(C(=O)C2CCC(C)(C(=O)O)C2(C)C)CC1 (stereo not given)	none
COc1ccc(NC(=O)c2cc3n(n2)C(C(F)(F)F)CC(c2ccc4c(c2)OCO4)N3)cc1OC (stereo not given)	WT yeast gro inh 68
Cc1ccc2sc(N(CCCN(C)C)C(=O)CN3C(=O)c4ccccc4C3=O)nc2c1C	WT yeast gro inh 94
O=C(Nc1nnc(CCN2CCCCC2)s1)c1ccccc1Cl	none
c1ccc2c(c1)[nH]c1c(N3CCSCC3)ncnc12	none (no result: TNAP inh hiacc, TNAP act hi DEA, TNAP inh noacc)
Cc1cc(C2=NNC(=NC3CC3)SC2)c(C)n1-c1c(C)n(C)n(-c2ccccc2)c1=O	none
Fc1ccc(-c2nnsc2Sc2ccccn2)cc1	none
COc1cc2c(cc1NS(=O)(=O)N1CCCCC1)oc1ccccc12	WT yeast gro inh 80
COC(=O)c1cc2ccccc2c(-c2c(OC)c(C(=O)OC)cc3ccccc23)c1OC	WT yeast gro inh 72
Cc1ccc(C(=O)NCc2ccc(N3CCN(C(=O)OC(C)(C)C)CC3)cc2)cc1	WT yeast gro inh 61
COc1ccccc1OCC(=O)Nc1sc2c(c1C(=O)NCC1CCCO1)CCC2 (stereo not given)	none
COC(=O)c1sccc1NC(=S)N1CC(C)CC(C)C1 (stereo not given)	none
CC12CC3(C)CC(C)(C1)CC(C(=O)NC(=S)N1CCOCC1)(C2)C3	none
Cc1ccc(S(=O)(=O)Nc2ccc(O)c(Sc3ncn[nH]3)c2)cc1	TNAP inh noacc 74
CCCCCOc1ccc(CSC(=N)N)cc1[N+](=O)[O-]	WT yeast gro inh 77
O=C(CSc1ncn(-c2ccccc2)n1)Nc1nc2ccccc2s1	Arbovirus anti 40
CC(C)CN(CC(C)C)C(=O)C12CCC(C)(C(=O)O1)C2(C)C (stereo not given)	none
Cc1ccc(S(=O)(=O)N2c3cc(C)ccc3OCC2C(C)(C)C)cc1 (stereo not given)	WT yeast gro inh 68.8
NNC(=O)c1cccc(COc2ccc(Br)cc2)c1	WT yeast gro inh 73
O=C(CCCOc1ccc(Cl)cc1Cl)NN1CCOCC1	none
Cc1cc(C)nc(N2CCC(C(=O)N3CCN(c4cc(Cl)ccc4C)CC3)CC2)n1	WT yeast gro inh 71.7
O=c1[nH]c2cc3c(cc2cc1CN(Cc1cccnc1)C(=S)NCc1ccco1)OCCO3	none
O=C(Nc1ccccc1Oc1ccccc1)c1ccccc1F	none
Cc1cc(O)c(NC(=S)NC(=O)c2ccc(-c3ccc(Cl)cc3)o2)cc1C	WT yeast gro inh 77
CN(C)S(=O)(=O)c1cccc(-n2sc3ccccc3c2=O)c1	WT yeast gro inh 66.7
CC12CC3CC(C)(C1)CC(C(=O)NC(=S)N1CCCCC1)(C3)C2	WT yeast gro inh 77
CCc1ccccc1NC(=S)N=Nc1c(O)n(C)c2ccc(S(=O)(=O)N3CCOCC3)cc12	WT yeast gro inh 72.1
O=C(Nc1ccc(Br)cc1)c1cccc(N2C(=O)C3C4CCC(C4)C3C2=O)c1 (stereo not given)	none
CC(=O)[C@H]1[C@H](c2cccc(Cl)c2)C(C#N)(C#N)[C@@H]2c3ccccc3C=CN21	none
COC(=O)c1c(NC(=O)CN2CCC3(O)CCCCC3C2c2ccccc2OC)sc(C)c1C (stereo not given)	WT yeast gro inh 73
C1CCN=C(Nc2nc3c(s2)CCCC3)CC1	WT yeast gro inh 61.8
CCC(C)C(NC(=O)/C(=C\c1ccccc1)NC(=O)c1ccc(OC)cc1)C(=O)O (stereo not given)	none
Cc1cccc(OCC(=O)Nc2ccccc2N2CCCCC2)c1	none
Cc1cccc(NC(=O)c2cc([N+](=O)[O-])ccc2Cl)c1O	none
O=C(NCCCc1nc2ccccc2[nH]1)c1cccs1	none
Oc1cccc2c(NC(=S)Nc3ccc(SC(F)F)cc3)cccc12	WT yeast gro inh 65
N#CCSc1ncnc2c1cnn2CCO	none
CC(C)S(=O)(=O)C1=NSC2=NC(=O)/C(=C\c3ccc(-c4cccc(C(=O)O)c4)o3)C(=N)N21	Arbovirus anti 30
Cc1noc(C(=O)Nc2sc3c(c2C#N)CCC3)c1Cl	Arbovirus anti 32

High-throughput results as filed in PubChem.
